How the values were obtained:
[1] = test system: MS2 coat protein; assay: apparent Kd, MS2 coat protein; higher = weaker binding; RNA-MaP array
Method in brief: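 The designed RNAs, transcribed from sequenced DNA templates on an Illumina sequencing chip, were incubated with fluorescently labeled MS2 coat protein at room temperature. Protein ranged from 1.5 nM to 3 μM, with 0.8–1.5 h incubation at the lowest and 10–20 min at the highest concentrations, in Tris-HCl pH 7.5 buffer with KCl, MgCl2, BSA, DTT, tRNA and Tween20, with or without input ligand. The median of per-cluster binding-curve fits gives the apparent Kd, and designs measured on fewer than 10 clusters were excluded.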

[2] = test system: MS2 coat protein; assay: apparent Kd, MS2 coat protein; higher = weaker binding; RNA-MaP array; FMN 200 µM where present
Method in brief: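 In 100 mM Tris-HCl pH 7.5, 80 mM KCl, 4 mM MgCl2, BSA, DTT, yeast tRNA and Tween-20, SNAP-549-labelled MS2 coat protein was titrated from 0.7 or 1.5 nM, doubling to 3 µM, over designs transcribed by stalled E. coli RNA polymerase on Illumina sequencing-chip clusters. This was done first without ligand, then with ligand held constant. After green signal was normalised to red-channel RNA signal and control-cluster median Fmax, the apparent Kd was taken as the median of filtered per-cluster binding-curve fits.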

[3] = designed as: OFF switch for tryptophan, no ligand
[4] = ligand present: tryptophan, designed as: OFF switch for tryptophan
[5] = designed as: ON switch for flavin mononucleotide, no ligand
[6] = ligand present: flavin mononucleotide, designed as: ON switch for flavin mononucleotide
[7] = designed as: OFF switch for flavin mononucleotide, no ligand
[8] = ligand present: flavin mononucleotide, designed as: OFF switch for flavin mononucleotide

UACUGUCUAACGGCCGCCACUCAGUCUCGGUUGAUUAUCUUAAGUGACAUGAGGAUCACCCAUGUGAGGACCGGGUUGUGCAUAA
apparent Kd [1, 3]: 76 nM
apparent Kd [1, 4]: 136 nM

GACGGCUCUAAGGAGGAUAUGGGAAUCAGCACAUGAGGAUCACCCAUGUAAAUGCCUCGGCUGAACCAGAAGGCCUUGGUCAGGAC
apparent Kd [1, 5]: 380 nM
apparent Kd [1, 6]: 269 nM

UACCGAGGGACAGGAUAUUGAGCAUGCCUCGCCCAAGAAGGGUCUUCUGGAGUGACUUAUAACAUGAGGAUCACCCAUGUGAUC
apparent Kd [1, 7]: 410 nM
apparent Kd [1, 8]: 262 nM

CGCCUAGGGUAUCAGGAUAUGACGGGCAUAACAUGAGGAUCACCCAUGUAAGAGUAGUACAGUUGUCAGAAGGGAUGAUCUAGAAU
apparent Kd [1, 5]: 162 nM
apparent Kd [1, 6]: 25.5 nM

AGAUCCGGCGUGAGGAUAUAGCAAGCAACUAACGACUAGAAGGCACAUGAGGAUCACCCAUGUCUGUUACACUA
apparent Kd [1, 7]: 12.1 nM
apparent Kd [1, 8]: 36.7 nM

UACCUUAUUGUUAGGAUAUGCAGAUACAAAGGUGAGCAGAAGGAACAUGAGGAUCACCCAUGUAAAAUAAUAAA
apparent Kd [1, 7]: 16.6 nM
apparent Kd [1, 8]: 48 nM

GGAAGCUCCUUGAGACAUGAGGAUCACCCAUGUGCCAUUCCGAGAAGGUAGACUGGACGAGAGGCUAAGGAUAUCGGCGCGCUC
apparent Kd [1, 7]: 16.7 nM
apparent Kd [1, 8]: 15.6 nM

AUAAAAGCCACAUGAGGAUCACCCAUGUAGCAGGAAGCCAGCAAGGAUAUCGCAACAGGAGGGAUCGAGAAGGAGCGUAACUAA
apparent Kd [1, 5]: 23.7 nM
apparent Kd [1, 6]: 18.2 nM

UUCUACAUGAGGAUCACCCAUGUCCCUGGGACCCUUGCAUCCAGAAGGCACGACUAGAUGGUGUGUGAGGAUAUGGAGGCGCUU
apparent Kd [1, 7]: 162 nM
apparent Kd [1, 8]: 144 nM

AGUUAGCCUGAUGAGGAUAUACACGCCCGGACAUGAGGAUCACCCAUGUUAACAAGUUAGCUAUUGUAGAAGGCAUCGAGGUGAUG
apparent Kd [1, 5]: 44.8 nM
apparent Kd [1, 6]: 33.5 nM

CACUACUCCCAAGGAUAUUACGCUACAAAUCUUACUAACAUGAGGAUCACCCAUGUUCGGAACGGAAAGAAGGUGGGCUUAUAC
apparent Kd [1, 5]: 9.38 nM
apparent Kd [1, 6]: 8.22 nM

AAGCGUAGCUAGGAUAUGUAAUGACGGCUUUGAACAGAAGGAGCUACAUGAGGAUCACCCAUGUGUCCGACACA
apparent Kd [1, 7]: 15.9 nM
apparent Kd [1, 8]: 125 nM

CGGUUACAUGAGGAUCACCCAUGUUCCAUGGUUGAAGGAUAUGGCGACGGCGCGUGGGUACCAGAAGGUCAGGCAC
apparent Kd [1, 5]: 26 nM
apparent Kd [1, 6]: 19.6 nM

GUAGAGCUCAUAGGAUAUACUCGACCGGAGGCAGUAGAAGGAUGCGUCAAAUACAUGAGGAUCACCCAUGUGAUGGUAAUCGUC
apparent Kd [1, 7]: 13.6 nM
apparent Kd [1, 8]: 14.4 nM

UAGUACCAAGUGAGGAUAUCUAAAGUCUAUGAAAGAGAGAAGGCACAUGAGGAUCACCCAUGUAACUAGGUGGG
apparent Kd [1, 7]: 152 nM
apparent Kd [1, 8]: 162 nM

UCCACACAUGAGGAUCACCCAUGUUGACAUUAUUGAGGAUAUCGGAGUGAAGGUUCGGUUCGAGAAGGCAACCAGA
apparent Kd [1, 5]: 19.8 nM
apparent Kd [1, 6]: 14.8 nM

CCUCACGAAAUCGAUGAAAGCAUGUGGCACCGAGGACCGGUACGGCCGCCACUCGCAUCCACACAUGAGGAUCACCCAUGUAAGA
apparent Kd [1, 3]: 39.3 nM
apparent Kd [1, 4]: 51.6 nM

CGUCACCUAAAAGGAUAUCUACAAUACAGGAUUGCGUCUCACAUGAGGAUCACCCAUGUGUGUCCAGAGAAGGUUUCGGCACGU
apparent Kd [1, 7]: 8.55 nM
apparent Kd [1, 8]: 8.34 nM

CCGCCACUACAUGAGGAUCACCCAUGUGAACCGUAGAACAUGAGAAGGUGCCUAAAGCUCGAGGGCAAGGAUAUCAACCGCCGC
apparent Kd [1, 5]: 125 nM
apparent Kd [1, 6]: 97.5 nM

AUGCAUCUAGGAUAUGCGGUGAUUUACAUGAGGAUCACCCAUGUAGACCACCGGUCUAGAGCAGAAGGAGAUGUGG
apparent Kd [1, 7]: 5.17 nM
apparent Kd [1, 8]: 5.54 nM

GUUUUCAAGUCGGCCGCCACUGAUACAAUCCUCACCGGUUCACAUGAGGAUCACCCAUGUUCGCUCAGGACCGGGACCUUCUGUG
apparent Kd [1, 3]: 127 nM
apparent Kd [1, 4]: 108 nM

GGACUACAUGAGGAUCACCCAUGUUUUUAAGACACAGGAUAUGAUCACCGCGGACAUGUAUCAGAAGGGUGUACAU
apparent Kd [1, 5]: 21.8 nM
apparent Kd [1, 6]: 10.1 nM

CGCAGACAUGAGGAUCACCCAUGUACCAUGAACAGGAAUACAAGAAGGGCAAACUUUAGAUUGAUGCAGGAUAUUGUCACGAGA
apparent Kd [1, 5]: 25.8 nM
apparent Kd [1, 6]: 14 nM

UAUUCUGACACAGAUACCAGUCAAUUCCGUGGCAAGUGCUACAUGAGGAUCACCCAUGUCGACCCUUGGCAGCUGAAGAGAUACA
apparent Kd ([1]; designed as: OFF switch for theophylline, no ligand): 12.1 nM
apparent Kd ([1]; ligand present: theophylline, designed as: OFF switch for theophylline): 14.1 nM

UCACUCCUGAUGGAUACCAGUUACUAACGCAACAUGAGGAUCACCCAUGUGAACACUCAGAACCCUUGGCAGCCAGGAGAACGAA
apparent Kd ([1]; designed as: ON switch for theophylline, no ligand): 48.2 nM
apparent Kd ([1]; ligand present: theophylline, designed as: ON switch for theophylline): 25.5 nM

GUUACCAUGUCGGCCGCCACUAACAAGGUUAUGGCAAGUCUACACGACAUGAGGAUCACCCAUGUUAGGACCGGGACCCAUACCC
apparent Kd [1, 3]: 13.4 nM
apparent Kd [1, 4]: 14 nM

GCGAUAGCUGUCAAGGAUAUGAGGCUGACCACAUGAGGAUCACCCAUGUUUACAACAAAAUAGAUUCAGAAGGUGACAACAAGUAG
apparent Kd [1, 5]: 80.3 nM
apparent Kd [1, 6]: 18.1 nM

UUGAUUAUACAAGGAUAUCAAUUGUAAUUAAGACUUACAUGAGGAUCACCCAUGUUAAUAUUUUUUGAGAAGGUGUAUUUUCAG
apparent Kd [2, 5]: 25.4 nM
apparent Kd [2, 6]: 21.9 nM

UGUCGGAGCAGAGGAUAUUACAUGAGGAUCACCCAUGUAUGAACCAAUAGCUGGAAACAGCAAUGUAAGAAGGCUGCUCCGACG
apparent Kd [2, 7]: 12.9 nM
apparent Kd [2, 8]: 157 nM

AUGGAUAUCACAGGAUAUGCUAUGGAUACCAUAGCAGAAGGGUGAUCCAUCCUAUGUGAACACAUGAGGAUCACCCAUGUGUCC
apparent Kd [2, 5]: 98.4 nM
apparent Kd [2, 6]: 17.9 nM

CACACAUGUGGAGGAUAUGUAGUUAACAUAAGCGCAGAAGGCCACAUGAGGAUCACCCAUGUCCGGCAUUAGCCGAUGUUGAUC
apparent Kd [2, 7]: 108 nM
apparent Kd [2, 8]: 397 nM

UCCACUGCUGAGAAGGGAUACGUGUGGUUCGAAUCAGGAUAUCGAUACAGUGCAGCAUGAGGACAUGAGGAUCACCCAUGUAUU
apparent Kd [2, 5]: 19.1 nM
apparent Kd [2, 6]: 14.2 nM

AUUAUUUUGUAGAAGGACGACUAUUAAUUUUUCGUAGGAUAUACUAUUUACAUGAGGAUCACCCAUGUUUAAAUGGAACAAUGU
apparent Kd [2, 7]: 9.32 nM
apparent Kd [2, 8]: 10.4 nM

CUUGUUUAUGUAGGAUAUGCCUGGCGUGCCUUUGCAGAAGGACAUGAGGAUCACCCAUGUAACAUGAGGCUCCACCUUGUCGCC
apparent Kd [2, 7]: 143 nM
apparent Kd [2, 8]: 141 nM

AAGAAACAUGAGGAUCACCCAUGUAAAUAAAUCUCAGGAUAUCGUACAUGGAAGAUCUAACGAGAAGGGAGAAGAA
apparent Kd [2, 5]: 137 nM
apparent Kd [2, 6]: 140 nM

GUGCGGUAGGAGAAGGACGGAGGCUUCAUUACAUACAUGAGGAUCACCCAUGUAGGAUAUCCUACCUCACGCGGCCUCCUUCUG
apparent Kd [2, 7]: 6.52 nM
apparent Kd [2, 8]: 7.65 nM

CAGUGCUGUUGAGAGGAUAUGCGGCGACGGACAUGAGGAUCACCCAUGUUAGCGACAGCGUUGCGGCAGAAGGCUCUGCCCGCUA
apparent Kd [2, 5]: 52.3 nM
apparent Kd [2, 6]: 23.1 nM

GAACGUAAAGAGAAGGGCUACUGGUUGAAACCUGCGGCCUCUGGAACAUGAGGAUCACCCAUGUAGCAGGAUAUCUUUGCAUUA
apparent Kd [2, 7]: 146 nM
apparent Kd [2, 8]: 18.9 nM

ACAUGAGGAUCACCCAUGUUUUCAUGGAUUAUUAUUCUUUGAUAGGAUAUGUUAGUUAAGUAUUUACAGAAGGAUCAUUACCAA
apparent Kd [2, 7]: 22.6 nM
apparent Kd [2, 8]: 16.1 nM

UUUAAUUAGUAAGGAUAUACUAGUGAUUAACUUGUAGAAGGUACAGUCUUAUGUAUAACAAAUUAACAUGAGGAUCACCCAUGU
apparent Kd [2, 5]: 9.54 nM
apparent Kd [2, 6]: 8.3 nM

AUUAGCUCGUCAGGAUAUACGUCACUGCGUCAGCAGUGUGGUAAGAUCACAUGAGGAUCACCCAUGUAGAAGGGACGAGCUGAU
apparent Kd [2, 7]: 13 nM
apparent Kd [2, 8]: 289 nM

GAAGUUCUCCAGAAGGCACAUGAGGAUCACCCAUGUAAAAGAGCCUUAAUGUGAGGAUAUGGAAGCUGCUUCAUAGAUGACAUA
apparent Kd [2, 7]: 6.61 nM
apparent Kd [2, 8]: 26.5 nM

AGACAUGUCCGAGGAUAUCUGGAAACAUUUCCAAGAGAAGGCGGACAUGAGGAUCACCCAUGUCUCUCCUCAUCAAAUCCAAGU
apparent Kd [2, 7]: 10.7 nM
apparent Kd [2, 8]: 90.9 nM

GGAUGUCAAAGACAUCCUAAACGAACAUGAGGAUCACCCAUGUAGGAUAUGCUACUCAAAGAGUAGCAGAAGGACAUGUGCCUU
apparent Kd [2, 7]: 35 nM
apparent Kd [2, 8]: 238 nM

GUUGCGUUUGUGAGGAUAUGCUGGUCCUUGGUUCGGCAGAAGGCACAUGAGGAUCACCCAUGUGGUGUUGUUCC
apparent Kd [2, 7]: 126 nM
apparent Kd [2, 8]: 94.7 nM

Source: the EternaBench riboswitch data
